# Reference: ChEMBL document CHEMBL4425151, “Design, Synthesis, and Initial Evaluation of Affinity-Based Small-Molecule Probes for Fluorescent Visualization and Specific Detection of Keap1” (J Med Chem, 2016)
# Calls of active or inactive are those of the source. The rule behind the calls is not given here.
# Key:
# [1] = target: T1, Kelch-like ECH-associated protein 1 (Homo sapiens, UniProt Q14145); test: Inhibition of FITC-labeled 9-mer Nrf2 peptide amide binding to human KEAP1 kelch domain (322 to 609 residues) expressed in Escherichia coli Arctic(DE3) cells incubated for 30 mins by fluorescence polarization assay
# T1 sequence (Q14145 whole entry, the tested form may be a part): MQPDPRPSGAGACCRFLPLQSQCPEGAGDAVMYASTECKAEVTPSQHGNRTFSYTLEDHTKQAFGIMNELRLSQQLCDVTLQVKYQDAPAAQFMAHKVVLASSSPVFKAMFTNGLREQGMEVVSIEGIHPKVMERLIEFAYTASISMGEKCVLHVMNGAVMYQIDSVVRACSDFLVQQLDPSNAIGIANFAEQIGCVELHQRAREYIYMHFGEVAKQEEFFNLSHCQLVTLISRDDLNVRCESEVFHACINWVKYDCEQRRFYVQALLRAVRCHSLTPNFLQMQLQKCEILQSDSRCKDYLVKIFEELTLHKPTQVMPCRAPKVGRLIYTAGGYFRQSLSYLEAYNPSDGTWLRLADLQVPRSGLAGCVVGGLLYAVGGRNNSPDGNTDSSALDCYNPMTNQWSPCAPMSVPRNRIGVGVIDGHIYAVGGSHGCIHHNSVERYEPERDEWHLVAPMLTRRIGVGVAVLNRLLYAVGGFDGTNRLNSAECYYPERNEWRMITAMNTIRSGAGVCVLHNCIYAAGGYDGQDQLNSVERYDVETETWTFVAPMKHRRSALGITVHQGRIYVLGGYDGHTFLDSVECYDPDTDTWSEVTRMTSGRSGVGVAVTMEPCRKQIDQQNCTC
# [2] = target: T1, Kelch-like ECH-associated protein 1; test: Binding affinity to KEAP1 kelch domain in human NCM460 cells after 2 hrs by Western blot based affinity pulldown assay; type: cell-based
# Summary of the method: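 Streptavidin magnetic beads loaded with the biotin probe (50 µg/100 µL), 30 min at 4 °C, then free sites blocked with biotin. Beads incubated with NCM460 colonic cell lysate for 2 h at 4 °C with rotation and washed with TBS. Bound protein eluted in buffer with 2% SDS at 95 °C for 5 min. Analysed by SDS-PAGE and western blot with anti-Keap1 antibody.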
# [3] = target: T1, Kelch-like ECH-associated protein 1; test: Binding affinity to human KEAP1 kelch domain (322 to 609 residues) expressed in Escherichia coli Arctic(DE3) cells by biolayer interferometry method
# Summary of the method: (§1)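 Biotinylated probe immobilized on super streptavidin biosensor tips. Sequence: baseline, loading, second baseline, Keap1 Kelch domain association (kon), then dissociation (koff). Six Keap1 concentrations tested, all at 30 °C. Kinetic constants fitted from the sensorgrams, and Kd taken as koff/kon.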
# [4] = target: T1, Kelch-like ECH-associated protein 1; test: Binding affinity to human KEAP1 kelch domain (322 to 609 residues) expressed in Escherichia coli Arctic(DE3) cells assessed as association constant by biolayer interferometry method; summary of the method: as §1
# [5] = target: T1, Kelch-like ECH-associated protein 1; test: Binding affinity to human KEAP1 kelch domain (322 to 609 residues) expressed in Escherichia coli Arctic(DE3) cells assessed as dissociation constant by biolayer interferometry method; summary of the method: as §1
# [6] = target: T1, Kelch-like ECH-associated protein 1; test: Binding affinity to human KEAP1 kelch domain (322 to 609 residues) expressed in Escherichia coli Arctic(DE3) cells at 0.05 mM by isothermal titration calorimetry
# Summary of the method: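 ITC at 25 °C. Lyophilized Keap1 Kelch domain and the FITC probe both dissolved in 10 mM HEPES pH 7.4. Nineteen 2 µL injections of 0.05 mM probe, 2.5 min apart, stirred at 750 rpm, into cell holding 0.005 mM Kelch domain. Kd obtained from a 1:1 binding model fit.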
# [7] = target: T1, Kelch-like ECH-associated protein 1; test: Binding affinity to KEAP1 kelch domain in nucleus of human NCM460 cells at 10 uM after 10 hrs by DAPI staining based confocal microscopic analysis; type: cell-based
# Summary of the method: (§2)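 NCM460 colonic cells exposed to the FITC probe at 10 µM for 10 h, then fixed. Keap1 primary antibody applied overnight at 4 °C, then Alexa Fluor-labelled goat anti-rabbit secondary for 1 h at 37 °C. Nuclei stained with DAPI. Imaged by laser scanning confocal microscopy at excitation 570 and 340 nm for co-localization. Three separate experiments.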
# [8] = target: T1, Kelch-like ECH-associated protein 1; test: Binding affinity to KEAP1 kelch domain in cytoplasm of human NCM460 cells at 10 uM after 10 hrs by DAPI staining based confocal microscopic analysis; type: cell-based; summary of the method: as §2
IC50 [1],Activity [2],Activity [3],Kd [3],K [4],K [5],EC50 [1],Kd [6],Activity [7],Activity [8],SMILES
30.7 nM,–,–,–,–,–,–,–,–,–,COc1ccc(S(=O)(=O)N(CC(=O)O)c2ccc(N(CC(=O)O)S(=O)(=O)c3ccc(NC(=O)CCCC(=O)NCCN)cc3)c3ccccc23)cc1
74 nM,Active,Dose-dependent effect,21.6 nM,6.24 ×10⁴ /M/s,1.35 ×10⁻³ /s,–,–,–,–,COc1ccc(S(=O)(=O)N(CC(=O)O)c2ccc(N(CC(=O)O)S(=O)(=O)c3ccc(NC(=O)CCCC(=O)NCCNC(=O)CCCC[C@@H]4SC[C@@H]5NC(=O)N[C@@H]54)cc3)c3ccccc23)cc1
–,–,–,–,–,–,14.7 nM,29.1 nM,Active,Active,COc1ccc(S(=O)(=O)N(CC(=O)O)c2ccc(N(CC(=O)O)S(=O)(=O)c3ccc(NC(=O)CCCC(=O)NCCNC(=S)Nc4ccc5c(c4)C(=O)OC54c5ccc(O)cc5Oc5cc(O)ccc54)cc3)c3ccccc23)cc1
